Results as given in ChEMBL document CHEMBL1671761, “Preclinical characterization of BI 201335, a C-terminal carboxylic acid inhibitor of the hepatitis C virus NS3-NS4A protease” (Antimicrob Agents Chemother, 2010).

Columns and labels:
Rattus norvegicus [1] = organism: Rattus norvegicus; assay: Inhibition of rat 5-HT1 receptor at 10 uM
[2] = biological target: Angiotensin-converting enzyme (Oryctolagus cuniculus) (UniProt P12822); assay: Inhibition of rabbit ACE at 10 uM
[3] = biological target: Angiotensin-converting enzyme (Homo sapiens) (UniProt P12821); assay: Inhibition of human ACE at 10 uM
[4] = biological target: Alpha-2A adrenergic receptor (Rattus norvegicus) (UniProt P22909); assay: Inhibition of rat adrenergic receptor Alpha-2 at 10 uM
[5] = biological target: Alpha-1A adrenergic receptor (Rattus norvegicus) (UniProt P43140); assay: Inhibition of rat adrenergic receptor Alpha-1at 10 uM
[6] = biological target: Adenosine receptor A1 (Homo sapiens) (UniProt P30542); assay: Inhibition of human adenosine A1 receptor at 10 uM
[7] = biological target: Protein kinase C (PKC) (Rattus norvegicus) (UniProt P05696+P68403+P09216+P63319+P09215+Q64617+Q9WTQ0+P09217); assay: Inhibition of rat PKC at 10 uM
Hepatitis C virus = assay: Inhibition of HCV 1b NS3/4A protease; parameters: species or system Hepatitis C virus subtype 1b; conditions: read-out: Ki(app)
Summary of the method: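 Full-length NS3 coexpressed with the 54-residue NS4A, 0.5 nM (2.5 nM for genotype 1a). Substrate was 5 μM anthranilyl-DDIVPAbu[C(O)-O]AMY(3-NO2)TW-OH in 50 mM Tris pH 8.0, 0.25 M citrate, 0.01% dodecylmaltoside, 1 mM TCEP, 5% DMSO. Run at 23°C for 60-70 min, stopped with MES pH 5.8, read by product fluorescence. IC50 converted to apparent Ki via IC50=Ki(1+[S]/Km). Mean ± SD, ≥3 experiments.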

[8] = Mean retention time in Sprague-Dawley rat at 5 mg/kg, po; type: ADME, organism-based, Sparague-Dawley; parameters: dose 5 mg/kg, route oral; conditions: in vivo
Summary of the method: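 Male Sprague-Dawley rats (275-300 g), fasted overnight with 10% dextrose water. Single oral dose in 0.5% Methocel/0.3% Tween 80 at 10 ml/kg. Carotid-cannula blood taken 0-8 h, with plasma from 3 rats pooled per time point. Solid-phase extraction, then LC-MS/MS at m/z 869.3 (LOQ 10 nM). Noncompartmental analysis.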

[9] = Cmax in Sprague-Dawley rat at 5 mg/kg, po; type: ADME, organism-based, Sparague-Dawley; parameters: dose 5 mg/kg, route oral; conditions: in vivo
Summary of the method: (§1)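 Single oral dose of 5 mg/kg in 0.5% Methocel with 0.3% Tween 80 (10 ml/kg) to fasted male animals: Sprague-Dawley rats (275-300 g, overnight fast with 10% dextrose water), rhesus monkeys, beagle dogs. Rat blood from cannulated carotid at 0-8 h, pooled from 3 rats per time point; monkey/dog n=3. Plasma solid-phase extracted, LC-MS/MS at m/z 869.3; noncompartmental analysis.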

[10] = Cmax in monkey at 5 mg/kg, po; type: ADME, organism-based, Macaca mulatta; parameters: dose 5 mg/kg, route oral; conditions: rhesus monkey, in vivo; summary of the method: as §1
[11] = Tmax in monkey at 5 mg/kg, po; type: ADME, organism-based, Macaca mulatta; parameters: dose 5 mg/kg, route oral; conditions: rhesus monkey, in vivo
Summary of the method: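 Fasted male rhesus monkeys (3.0-4.8 kg) given a single oral dose in 0.5% Methocel/0.3% Tween 80. Plasma taken by solid-phase extraction and measured by LC-MS/MS at m/z 869.3 (LOQ 10 nM). Noncompartmental analysis. Mean ± SE for three males.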

[12] = AUC in monkey at 5 mg/kg, po; type: ADME, organism-based, Macaca mulatta; parameters: dose 5 mg/kg, route oral; conditions: rhesus monkey, plasma; summary of the method: as §1
[13] = biological target: Beta-secretase 1 (Homo sapiens) (UniProt P56817); assay: Inhibition of human recombinant BACE-1 at 10 uM
[14] = biological target: Calpain-1 catalytic subunit (Homo sapiens) (UniProt P07384); assay: Inhibition of human calpain-1 at 10 uM
Caspase-1 (Homo sapiens) = Caspase-1 (Homo sapiens) (UniProt P29466); assay: Inhibition of human caspase-1 at 10 uM
Caspase-7 (Homo sapiens) = Caspase-7 (Homo sapiens) (UniProt P55210); assay: Inhibition of human caspase-7 at 10 uM
[15] = biological target: Caspase-10 (Homo sapiens) (UniProt Q92851); assay: Inhibition of human recombinant caspase-10 expressed in Escherichia coli at 10 uM by fluorimetry
Cathepsin C (Bos taurus) = Cathepsin C (Bos taurus) (UniProt Q864S1); assay: Inhibition of bovine cathepsin C at 10 uM
[16] = biological target: Pro-cathepsin H (Homo sapiens) (UniProt P09668); assay: Inhibition of human cathepsin H at 10 uM
[17] = biological target: Procathepsin L (Homo sapiens) (UniProt P07711); assay: Inhibition of human cathepsin L at 10 uM
[18] = biological target: Cathepsin Z (Homo sapiens) (UniProt Q9UBR2); assay: Inhibition of human cathepsin X at 10 uM
Homo sapiens [19] = organism: Homo sapiens; assay: Inhibition of human chymotrypsin at 10 uM
[20] = biological target: Neutrophil elastase (Homo sapiens) (UniProt P08246); assay: Inhibition of human elastase, leukocyte at 10 uM
[21] = biological target: Matrix metalloproteinase-9 (Homo sapiens) (UniProt P14780); assay: Inhibition of human MMP-9 at 10 uM
[22] = biological target: Prothrombin (Homo sapiens) (UniProt P00734); assay: Inhibition of human thrombin at 10 uM
[23] = biological target: Tissue-type plasminogen activator (Homo sapiens) (UniProt P00750); assay: Inhibition of human tPA at 10 uM
[24] = biological target: Neprilysin (Rattus norvegicus) (UniProt P07861); assay: Inhibition of rat neutral endopeptidase at 10 uM
Rattus norvegicus [25] = organism: Rattus norvegicus; assay: Inhibition of rat calcium channel N-type at 10 uM
[26] = biological target: D(2) dopamine receptor (Homo sapiens) (UniProt P14416); assay: Inhibition of human dopamine receptor 2L at 10 uM
Rattus norvegicus [27] = organism: Rattus norvegicus; assay: Inhibition of rat GABA-A receptor, agonist site at 10 uM; type: functional
[28] = biological target: Histamine H2 receptor (Homo sapiens) (UniProt P25021); assay: Inhibition of human H2 receptor at 10 uM
Homo sapiens [29] = organism: Homo sapiens; assay: Inhibition of human nicotinic acetylcholine receptor at 10 uM
Mesocricetus auratus = organism: Mesocricetus auratus; assay: Inhibition of syrian hamster potassium channel-ATP at 10 uM
[30] = biological target: Thromboxane A2 receptor (Homo sapiens) (UniProt P21731); assay: Inhibition of human Thromboxane A2 receptor at 10 uM
[31] = biological target: 5-hydroxytryptamine receptor 1A (Homo sapiens) (UniProt P08908); assay: Inhibition of human 5-HT1A receptor at 10 uM
[32] = biological target: 5-hydroxytryptamine receptor 2A (Rattus norvegicus) (UniProt P14842); assay: Inhibition of rat 5-HT2A receptor at 10 uM
[33] = biological target: 5-hydroxytryptamine receptor 4 (Cavia porcellus) (UniProt O70528); assay: Inhibition of guinea pig 5-HT4 receptor at 10 uM
Rattus norvegicus [34] = organism: Rattus norvegicus; assay: Inhibition of rat sodium channel site 2 at 10 uM
Homo sapiens [35] = organism: Homo sapiens; assay: Inhibition of human dopamine receptor 4.7 at 10 uM
[36] = biological target: Neutrophil elastase (Homo sapiens) (UniProt P08246); assay: Inhibition of human serum elastase, neutrophil at 10 uM by fluorimetry
Homo sapiens [37] = organism: Homo sapiens; assay: Inhibition of human endothelin-converting enzyme at 10 uM by cerep assay
[38] = biological target: Neprilysin (Homo sapiens) (UniProt P08473); assay: Inhibition of human neutral endopeptidase from HUV-EC-C cells at 10 uM by fluorimetry
Neprilysin (Homo sapiens), sequence (P08473 whole entry): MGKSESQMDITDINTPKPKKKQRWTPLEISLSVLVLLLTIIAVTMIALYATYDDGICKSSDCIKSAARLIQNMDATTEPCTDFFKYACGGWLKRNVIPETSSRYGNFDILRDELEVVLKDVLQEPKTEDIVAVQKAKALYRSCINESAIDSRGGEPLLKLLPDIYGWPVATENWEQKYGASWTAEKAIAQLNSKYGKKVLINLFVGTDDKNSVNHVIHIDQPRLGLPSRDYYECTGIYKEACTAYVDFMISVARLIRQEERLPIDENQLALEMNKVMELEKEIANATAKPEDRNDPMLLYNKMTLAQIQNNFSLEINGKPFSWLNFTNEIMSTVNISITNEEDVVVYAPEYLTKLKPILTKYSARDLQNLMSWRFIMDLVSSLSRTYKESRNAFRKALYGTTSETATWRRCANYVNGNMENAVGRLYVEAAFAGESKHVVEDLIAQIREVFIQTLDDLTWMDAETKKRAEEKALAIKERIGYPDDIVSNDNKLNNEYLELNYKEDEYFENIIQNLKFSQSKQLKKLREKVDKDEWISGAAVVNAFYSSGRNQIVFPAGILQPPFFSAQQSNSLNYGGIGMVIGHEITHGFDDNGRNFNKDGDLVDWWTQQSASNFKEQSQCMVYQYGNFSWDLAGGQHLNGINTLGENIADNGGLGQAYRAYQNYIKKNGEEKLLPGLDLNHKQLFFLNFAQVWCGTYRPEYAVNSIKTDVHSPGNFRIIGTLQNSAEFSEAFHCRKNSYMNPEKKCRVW

Neutrophil elastase (Homo sapiens), sequence (P08246 whole entry): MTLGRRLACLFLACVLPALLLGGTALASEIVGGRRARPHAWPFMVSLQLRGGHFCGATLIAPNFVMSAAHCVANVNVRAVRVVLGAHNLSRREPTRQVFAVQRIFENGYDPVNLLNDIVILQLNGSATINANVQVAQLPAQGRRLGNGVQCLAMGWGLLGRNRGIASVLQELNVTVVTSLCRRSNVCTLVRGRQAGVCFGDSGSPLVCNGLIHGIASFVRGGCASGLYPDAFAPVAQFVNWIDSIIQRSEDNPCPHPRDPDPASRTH
Angiotensin-converting enzyme (Oryctolagus cuniculus), sequence (P12822 whole entry): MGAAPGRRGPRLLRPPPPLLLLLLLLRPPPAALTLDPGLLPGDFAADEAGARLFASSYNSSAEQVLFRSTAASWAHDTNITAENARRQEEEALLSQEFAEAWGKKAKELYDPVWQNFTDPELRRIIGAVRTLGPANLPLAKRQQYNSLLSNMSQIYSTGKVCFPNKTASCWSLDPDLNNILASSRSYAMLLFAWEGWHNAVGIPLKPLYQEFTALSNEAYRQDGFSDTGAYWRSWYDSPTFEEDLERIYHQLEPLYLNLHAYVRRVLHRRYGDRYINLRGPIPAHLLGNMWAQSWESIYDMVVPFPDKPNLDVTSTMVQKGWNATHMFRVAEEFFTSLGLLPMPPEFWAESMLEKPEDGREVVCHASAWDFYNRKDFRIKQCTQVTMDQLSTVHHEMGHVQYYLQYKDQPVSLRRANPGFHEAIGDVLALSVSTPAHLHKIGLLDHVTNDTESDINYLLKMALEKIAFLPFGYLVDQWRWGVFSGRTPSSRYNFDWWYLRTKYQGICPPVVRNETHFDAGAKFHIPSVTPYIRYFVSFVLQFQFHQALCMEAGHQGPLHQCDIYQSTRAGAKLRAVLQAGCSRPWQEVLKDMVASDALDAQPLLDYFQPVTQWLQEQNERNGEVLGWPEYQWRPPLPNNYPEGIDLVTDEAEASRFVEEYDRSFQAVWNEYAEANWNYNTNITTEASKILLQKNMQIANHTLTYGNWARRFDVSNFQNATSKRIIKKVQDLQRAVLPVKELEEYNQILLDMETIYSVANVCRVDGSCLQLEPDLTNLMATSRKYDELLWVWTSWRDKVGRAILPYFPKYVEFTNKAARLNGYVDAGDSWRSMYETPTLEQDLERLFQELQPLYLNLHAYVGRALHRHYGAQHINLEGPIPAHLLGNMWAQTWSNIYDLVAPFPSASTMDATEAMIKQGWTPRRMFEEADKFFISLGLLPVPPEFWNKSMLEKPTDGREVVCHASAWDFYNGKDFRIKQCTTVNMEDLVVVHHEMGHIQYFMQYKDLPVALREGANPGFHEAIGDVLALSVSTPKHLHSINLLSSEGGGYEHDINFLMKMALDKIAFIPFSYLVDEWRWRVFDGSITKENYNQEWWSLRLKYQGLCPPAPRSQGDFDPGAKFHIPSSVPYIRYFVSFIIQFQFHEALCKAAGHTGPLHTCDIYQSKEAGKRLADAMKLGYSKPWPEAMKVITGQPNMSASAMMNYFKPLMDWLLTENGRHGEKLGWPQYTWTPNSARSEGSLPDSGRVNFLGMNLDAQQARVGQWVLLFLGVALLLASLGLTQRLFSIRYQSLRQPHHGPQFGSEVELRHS
Calpain-1 catalytic subunit (Homo sapiens), sequence (P07384 whole entry): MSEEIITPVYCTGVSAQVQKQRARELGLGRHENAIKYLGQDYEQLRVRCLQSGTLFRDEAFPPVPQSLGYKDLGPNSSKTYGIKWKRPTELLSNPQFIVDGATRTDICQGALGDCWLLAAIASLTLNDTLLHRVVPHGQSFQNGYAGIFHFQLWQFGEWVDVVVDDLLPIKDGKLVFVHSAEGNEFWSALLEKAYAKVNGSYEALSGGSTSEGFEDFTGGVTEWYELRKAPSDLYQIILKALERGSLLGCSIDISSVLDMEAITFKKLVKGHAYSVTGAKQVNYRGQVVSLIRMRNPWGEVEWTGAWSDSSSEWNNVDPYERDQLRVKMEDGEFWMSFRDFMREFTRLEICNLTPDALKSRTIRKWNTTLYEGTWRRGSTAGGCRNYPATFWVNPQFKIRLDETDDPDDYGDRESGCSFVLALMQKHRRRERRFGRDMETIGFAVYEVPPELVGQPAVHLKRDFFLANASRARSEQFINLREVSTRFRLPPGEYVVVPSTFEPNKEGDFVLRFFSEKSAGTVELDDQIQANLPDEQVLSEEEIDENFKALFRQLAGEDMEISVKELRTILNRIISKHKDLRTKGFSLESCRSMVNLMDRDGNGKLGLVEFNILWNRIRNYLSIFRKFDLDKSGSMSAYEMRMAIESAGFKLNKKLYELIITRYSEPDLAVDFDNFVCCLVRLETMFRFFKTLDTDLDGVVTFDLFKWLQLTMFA
5-hydroxytryptamine receptor 2A (Rattus norvegicus), sequence (P14842 whole entry): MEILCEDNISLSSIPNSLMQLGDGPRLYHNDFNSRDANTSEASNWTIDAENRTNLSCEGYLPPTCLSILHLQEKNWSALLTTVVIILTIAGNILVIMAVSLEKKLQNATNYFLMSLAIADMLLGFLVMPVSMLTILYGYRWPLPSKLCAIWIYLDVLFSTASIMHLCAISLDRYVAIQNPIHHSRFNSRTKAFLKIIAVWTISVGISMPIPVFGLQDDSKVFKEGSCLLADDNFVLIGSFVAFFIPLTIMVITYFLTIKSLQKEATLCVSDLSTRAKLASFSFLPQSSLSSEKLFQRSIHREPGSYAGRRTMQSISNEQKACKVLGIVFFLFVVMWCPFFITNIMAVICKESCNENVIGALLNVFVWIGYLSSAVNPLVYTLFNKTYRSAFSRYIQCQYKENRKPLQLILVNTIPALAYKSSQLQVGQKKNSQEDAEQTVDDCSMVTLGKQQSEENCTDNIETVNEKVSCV
Adenosine receptor A1 (Homo sapiens), sequence (P30542 whole entry): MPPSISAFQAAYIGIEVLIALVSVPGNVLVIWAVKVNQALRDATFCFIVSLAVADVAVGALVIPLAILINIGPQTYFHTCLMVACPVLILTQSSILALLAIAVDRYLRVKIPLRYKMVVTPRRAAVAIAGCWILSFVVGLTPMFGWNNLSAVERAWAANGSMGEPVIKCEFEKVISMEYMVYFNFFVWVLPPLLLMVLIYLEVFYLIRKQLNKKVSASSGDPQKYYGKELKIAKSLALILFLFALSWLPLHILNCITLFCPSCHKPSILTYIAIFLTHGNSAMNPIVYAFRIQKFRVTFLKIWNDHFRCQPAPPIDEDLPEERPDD
Thromboxane A2 receptor (Homo sapiens), sequence (P21731 whole entry): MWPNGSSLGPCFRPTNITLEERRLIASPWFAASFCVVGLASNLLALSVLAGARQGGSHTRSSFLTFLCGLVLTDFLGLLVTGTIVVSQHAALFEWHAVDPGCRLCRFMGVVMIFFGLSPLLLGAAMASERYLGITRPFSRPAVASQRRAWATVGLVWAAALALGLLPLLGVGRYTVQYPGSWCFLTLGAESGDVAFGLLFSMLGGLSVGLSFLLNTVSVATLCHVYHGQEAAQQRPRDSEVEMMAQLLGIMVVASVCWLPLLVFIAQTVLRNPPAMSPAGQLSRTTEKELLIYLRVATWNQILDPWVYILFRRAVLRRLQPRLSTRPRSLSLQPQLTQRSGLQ
Pro-cathepsin H (Homo sapiens), sequence (P09668 116-335 limits assumed, other chains not shown): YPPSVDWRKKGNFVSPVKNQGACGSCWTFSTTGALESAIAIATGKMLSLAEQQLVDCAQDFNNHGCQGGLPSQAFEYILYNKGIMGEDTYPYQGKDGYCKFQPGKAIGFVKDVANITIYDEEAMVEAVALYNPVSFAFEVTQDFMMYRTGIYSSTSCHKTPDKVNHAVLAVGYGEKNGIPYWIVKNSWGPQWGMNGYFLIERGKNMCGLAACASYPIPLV
Histamine H2 receptor (Homo sapiens), sequence (P25021 whole entry): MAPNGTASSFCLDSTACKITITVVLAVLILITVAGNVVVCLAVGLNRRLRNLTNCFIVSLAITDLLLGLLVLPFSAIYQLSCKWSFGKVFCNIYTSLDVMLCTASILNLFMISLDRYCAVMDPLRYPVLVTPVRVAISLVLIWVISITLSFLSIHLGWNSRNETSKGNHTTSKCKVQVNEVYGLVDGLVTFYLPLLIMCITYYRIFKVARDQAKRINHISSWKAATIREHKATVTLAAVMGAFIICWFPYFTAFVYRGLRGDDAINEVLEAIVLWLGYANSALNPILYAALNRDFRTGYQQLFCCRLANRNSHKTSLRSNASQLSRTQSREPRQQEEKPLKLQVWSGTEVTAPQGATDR
Procathepsin L (Homo sapiens), sequence (P07711 114-333 limits assumed): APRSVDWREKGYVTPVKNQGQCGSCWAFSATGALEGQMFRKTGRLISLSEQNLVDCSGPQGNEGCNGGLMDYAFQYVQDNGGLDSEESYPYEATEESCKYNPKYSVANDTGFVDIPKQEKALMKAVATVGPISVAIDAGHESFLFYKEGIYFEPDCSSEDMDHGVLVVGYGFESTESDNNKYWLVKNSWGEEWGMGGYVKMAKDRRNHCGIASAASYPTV

## C=C[C@@H]1C[C@]1(NC(=O)[C@@H]1C[C@@H](Oc2cc(-c3csc(NC(=O)C(C)C)n3)nc3c(Br)c(OC)ccc23)CN1C(=O)[C@@H](NC(=O)OC1CCCC1)C(C)(C)C)C(=O)O
Rattus norvegicus [1]
  inhibition: 10%
[2]
  inhibition: 5%
[3]
  inhibition: 5%
[4]
  inhibition: 18%
[5]
  inhibition: 4%
[6]
  inhibition: 2%
[7]
  inhibition: 15%
Hepatitis C virus
  Ki: 2.8 nM
[8]
  MRT: 3.18 h
[9]
  Cmax: 410 nM
[10]
  Cmax: 2000 nM
[11]
  Tmax: 2 h
[12]
  AUC: 8.3 µM·h
[13]
  inhibition: 74%
[14]
  inhibition: 18%
Caspase-1 (Homo sapiens)
  inhibition: 13%
Caspase-7 (Homo sapiens)
  inhibition: 28%
[15]
  inhibition: 12%
Cathepsin C (Bos taurus)
  inhibition: 1%
[16]
  inhibition: 21%
[17]
  inhibition: 7%
[18]
  inhibition: 0%
Homo sapiens [19]
  inhibition: 0%
[20]
  inhibition: 3%
[21]
  inhibition: 13%
[22]
  inhibition: 9%
[23]
  inhibition: 2%
[24]
  inhibition: 11%
Rattus norvegicus [25]
  inhibition: 9%
[26]
  inhibition: 1%
Rattus norvegicus [27]
  inhibition: 16%
[28]
  inhibition: 21%
Homo sapiens [29]
  inhibition: 22%
Mesocricetus auratus
  inhibition: 12%
[30]
  inhibition: 47%
[31]
  inhibition: 18%
[32]
  inhibition: 7%
[33]
  inhibition: 18%
Rattus norvegicus [34]
  inhibition: 12%
Homo sapiens [35]
  inhibition: 0%
[36]
  inhibition: 22%
Homo sapiens [37]
  inhibition: 11%
[38]
  inhibition: 14%
